Measurements: ChEMBL document CHEMBL4373718, “Germacrane Sesquiterpenoids as a New Type of Anticardiac Fibrosis Agent Targeting Transforming Growth Factor β Type I Receptor” (J Med Chem, 2019)
The source made the active and inactive calls. The calls are words filed in the database; no cut-off is given here.

How the values were obtained:
[1] = target: T1, TGF-beta receptor type-1 (Rattus norvegicus) (UniProt P80204); assay: Inhibition of TGFbeta1 receptor in TGFbeta1-stimulated Sprague-Dawley rat cardiac fibroblasts assessed as reduction in fibronectin expression at 50 uM measured after 12 hrs by Western blot analysis
T1 sequence (whole entry): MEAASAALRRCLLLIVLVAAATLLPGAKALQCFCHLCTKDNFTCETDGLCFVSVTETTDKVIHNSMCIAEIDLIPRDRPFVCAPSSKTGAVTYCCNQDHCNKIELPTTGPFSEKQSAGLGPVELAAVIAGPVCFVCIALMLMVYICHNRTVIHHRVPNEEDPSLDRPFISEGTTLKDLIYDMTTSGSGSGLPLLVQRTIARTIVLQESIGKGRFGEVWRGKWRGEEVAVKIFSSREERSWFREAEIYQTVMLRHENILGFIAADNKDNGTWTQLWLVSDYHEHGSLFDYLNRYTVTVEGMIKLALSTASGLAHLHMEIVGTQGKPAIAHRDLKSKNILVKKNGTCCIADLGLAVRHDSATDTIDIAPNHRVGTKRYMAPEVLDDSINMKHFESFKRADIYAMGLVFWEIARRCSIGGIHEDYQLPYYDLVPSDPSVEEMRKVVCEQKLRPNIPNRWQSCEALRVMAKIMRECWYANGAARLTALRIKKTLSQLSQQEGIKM
How it was run: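 Screen in primary rat cardiac fibroblasts: compounds at 50 µM or 10 µM given with 10 ng/mL TGFβ1 for 12 h. FN measured by Western blot with GAPDH loading control and densitometry. N=3 independent experiments.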

[2] = target: T1, TGF-beta receptor type-1 (Rattus norvegicus); assay: Inhibition of TGFbeta1 receptor in TGFbeta1-stimulated Sprague-Dawley rat cardiac fibroblasts assessed as reduction in fibronectin expression at 10 uM measured after 12 hrs by Western blot analysis relative to control
How it was run: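 Primary rat cardiac fibroblasts (passages 2–4, 3×10^5 per well) treated with compound plus 10 ng/mL TGFβ1 for 12 h; tested at 2.5, 5 and 10 µM. Lysates run on 10% SDS-PAGE (30 µg protein), probed for FN, α-SMA and collagen I/III, and quantified by densitometry against GAPDH. N=3 independent experiments.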

Rattus norvegicus [3] = assay: Antifibrotic activity in abdominal aortic constriction Sprague-Dawley rat model of cardiac fibrosis assessed as diastolic left ventricular posterior wall thickness at 10 mg/kg, ip administered once daily for 4 weeks measured post-last dose by echocardiography (reference value: 2.33 +/- 0.31 mm); type: functional
Rattus norvegicus [4] = assay: Antifibrotic activity in abdominal aortic constriction Sprague-Dawley rat model of cardiac fibrosis assessed as systolic left ventricular posterior wall thickness at 10 mg/kg, ip administered once daily for 4 weeks measured post-last dose by echocardiography (reference value: 3.62 +/- 0.26 mm); type: functional
Rattus norvegicus [5] = assay: Antifibrotic activity in abdominal aortic constriction Sprague-Dawley rat model of cardiac fibrosis assessed as diastolic left ventricular anterior wall thickness at 10 mg/kg, ip administered once daily for 4 weeks measured post-last dose by echocardiography (reference value: 2.48 +/- 0.42 mm); type: functional
Rattus norvegicus [6] = assay: Antifibrotic activity in abdominal aortic constriction Sprague-Dawley rat model of cardiac fibrosis assessed as decrease in heart fibronectin level at 10 mg/kg, ip administered once daily for 4 weeks measured post-last dose by immunohistochemical analysis; type: functional, organism-based
How it was run: (§1)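 Male SD rats (200–250 g, n = 8/group) had the suprarenal abdominal aorta tied with 4-0 silk around a 21-G probe, which was then removed; sham rats had surgery without constriction. Dosing was ip daily for 4 weeks in saline with 0.5% DMSO and 5% Kolliphor HS 15. Ventricle slices were formalin-fixed, paraffin-embedded and cut into 4 µm sections. FN and α-SMA were read by immunohistochemistry and collagen by Masson's trichrome.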

[7] = target: T1, TGF-beta receptor type-1 (Rattus norvegicus); assay: Inhibition of TGFbeta1 receptor in TGFbeta1-stimulated Sprague-Dawley rat cardiac fibroblasts assessed as reduction in collagen 3 expression at 20 uM measured after 12 hrs by Western blot analysis
How it was run: (§2)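 Primary adult male SD rat cardiac fibroblasts were used at passages 2–4, seeded at 3×10^5 per well. Cells were co-treated with compound and 10 ng/mL TGFβ1 for 12 h. Lysates (30 µg protein) were run on 10% SDS-PAGE, Western blotted for FN, α-SMA, collagen I and III, normalised to GAPDH and quantified by densitometry; N = 3 independent experiments.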

Rattus norvegicus [8] = assay: Antifibrotic activity in abdominal aortic constriction Sprague-Dawley rat model of cardiac fibrosis assessed as decrease in heart alpha-SMA level at 10 mg/kg, ip administered once daily for 4 weeks measured post-last dose by immunohistochemical analysis; type: functional, organism-based; how it was run: as §1
Rattus norvegicus [9] = assay: Antifibrotic activity in abdominal aortic constriction Sprague-Dawley rat model of cardiac fibrosis assessed as ejection fraction at 10 mg/kg, ip administered once daily for 4 weeks measured post-last dose by echocardiography (reference value: 79.59 +/- 3.13%); type: functional
Rattus norvegicus [10] = assay: Antifibrotic activity in abdominal aortic constriction Sprague-Dawley rat model of cardiac fibrosis assessed as diastolic left ventricular internal diameter at 10 mg/kg, ip administered once daily for 4 weeks measured post-last dose by echocardiography (reference value: 7.60 +/- 0.63 mm); type: functional
Rattus norvegicus [11] = assay: Antifibrotic activity in abdominal aortic constriction Sprague-Dawley rat model of cardiac fibrosis assessed as decrease in heart collagen level at 10 mg/kg, ip administered once daily for 4 weeks measured post-last dose by Masson's trichrome staining-based histological analysis; type: functional, organism-based; how it was run: as §1
[12] = target: T1, TGF-beta receptor type-1 (Rattus norvegicus); assay: Inhibition of TGFbeta1 receptor in TGFbeta1-stimulated Sprague-Dawley rat cardiac fibroblasts assessed as reduction in alpha-SMA expression at 20 uM measured after 12 hrs by Western blot analysis; how it was run: as §2
[13] = target: T1, TGF-beta receptor type-1 (Rattus norvegicus); assay: Inhibition of TGFbeta1 receptor in TGFbeta1-stimulated Sprague-Dawley rat cardiac fibroblasts assessed as reduction in collagen 1 expression at 20 uM measured after 12 hrs by Western blot analysis; how it was run: as §2
Rattus norvegicus [14] = assay: Antifibrotic activity in abdominal aortic constriction Sprague-Dawley rat model of cardiac fibrosis assessed as systolic left ventricular anterior wall thickness at 10 mg/kg, ip administered once daily for 4 weeks measured post-last dose by echocardiography (reference value: 3.92 +/- 0.42 mm); type: functional
[15] = target: T1, TGF-beta receptor type-1 (Rattus norvegicus); assay: Inhibition of TGFbeta1 receptor in TGFbeta1-stimulated Sprague-Dawley rat cardiac fibroblasts assessed as reduction in fibronectin expression at 20 uM measured after 12 hrs by Western blot analysis; how it was run: as §2
Rattus norvegicus [16] = assay: Antifibrotic activity in abdominal aortic constriction Sprague-Dawley rat model of cardiac fibrosis assessed as fractional shortening at 10 mg/kg, ip administered once daily for 4 weeks measured post-last dose by echocardiography (reference value: 48.17 +/- 4.69%); type: functional
Rattus norvegicus [17] = assay: Antifibrotic activity in abdominal aortic constriction Sprague-Dawley rat model of cardiac fibrosis assessed as systolic left ventricular internal diameter at 10 mg/kg, ip administered once daily for 4 weeks measured post-last dose by echocardiography (reference value: 3.99 +/- 0.41 mm); type: functional
[18] = target: T1, TGF-beta receptor type-1 (Rattus norvegicus); assay: Inhibition of TGFbeta1 receptor in TGFbeta1-stimulated Sprague-Dawley rat cardiac fibroblasts assessed as reduction in collagen 3 expression at 2 mM measured after 12 hrs by Western blot analysis
[19] = target: T1, TGF-beta receptor type-1 (Rattus norvegicus); assay: Inhibition of TGFbeta1 receptor in TGFbeta1-stimulated Sprague-Dawley rat cardiac fibroblasts assessed as reduction in collagen 1 expression at 2 mM measured after 12 hrs by Western blot analysis
[20] = target: T1, TGF-beta receptor type-1 (Rattus norvegicus); assay: Inhibition of TGFbeta1 receptor in TGFbeta1-stimulated Sprague-Dawley rat cardiac fibroblasts assessed as reduction in fibronectin expression at 2 mM measured after 12 hrs by Western blot analysis
[21] = target: T1, TGF-beta receptor type-1 (Rattus norvegicus); assay: Inhibition of TGFbeta1 receptor in TGFbeta1-stimulated Sprague-Dawley rat cardiac fibroblasts assessed as reduction in alpha-SMA expression at 2 mM measured after 12 hrs by Western blot analysis

| SMILES | fibronectin reduction (active/not active) [1] | fibronectin reduction verdict (active/not active) [2] | further results |
| --- | --- | --- | --- |
| C=C(C)[C@@H]1C/C=C(\C)[C@H](OC(=O)c2cccs2)CCC2=C[C@@H]1OC2=O | Active | – | – |
| C=C(C)[C@@H]1C/C=C(\C)[C@H](OC)CCC2=C[C@@H]1OC2=O | Active | – | – |
| C=C(C)[C@@H]1CC/C(C)=C/CC[C@@H](C(=O)OCC)CC1=O | inactive | inactive | – |
| C=C(C)[C@@H]1C/C=C(\C)[C@@H](O)CCC2=C[C@@H]1OC2=O | Active | – | – |
| C=C(C)[C@@H]1C/C=C(\C)[C@H](O[N+](=O)[O-])CCC2=C[C@@H]1OC2=O | Active | – | – |
| C=C(C)[C@@H]1C/C=C(\C)[C@H](F)CCC2=C[C@@H]1OC2=O | Active | – | – |
| C=C(C)[C@@H]1C/C=C(C)/C(=N\OC(=O)c2ccco2)CCC2=C[C@@H]1OC2=O | inactive | inactive | – |
| C=C(C)[C@@H]1CC[C@]2(C)O[C@@H]2CCC2=C[C@@H]1OC2=O | Active | – | – |
| C=C(C)[C@@H]1C/C=C(\C)[C@H](OC(C)=O)CCC2=C[C@@H]1OC2=O | Active | – | – |
| C=C(C)[C@@H]1C[C@@H](N2CCCCC2)/C(C)=C/CCC2=C[C@@H]1OC2=O | inactive | inactive | – |
| C=C(C)[C@@H]1C/C=C(\C)[C@H](Br)CCC2=C[C@@H]1OC2=O | Active | Active | – |
| C=C(C)[C@@H]1C/C=C(\C)[C@H](OC(=O)c2ccc(C(F)(F)F)cc2)CCC2=C[C@@H]1OC2=O | Active | – | – |
| C=C(C)[C@@H]1C/C=C(\C)[C@H](O)CCC2=C[C@@H]1OC2=O | Active | – | – |
| COC(=O)C1=C(C)NC(C)=C(C(=O)OC)C1c1ccccc1[N+](=O)[O-] [NIFEDIPINE] | – | – | Activity (Rattus norvegicus [3]): 1.97 mm; Activity (Rattus norvegicus [4]): 3.19 mm; Activity (Rattus norvegicus [5]): 2.02 mm; Activity (Rattus norvegicus [6]): Active; inhibition [7]: Active; Activity (Rattus norvegicus [8]): Active; Activity (Rattus norvegicus [9]): 72.6%; Activity (Rattus norvegicus [10]): 8.32 mm; Activity (Rattus norvegicus [11]): Active; inhibition [12]: Active; inhibition [13]: Active; Activity (Rattus norvegicus [14]): 3.23 mm; inhibition [15]: Active; Activity (Rattus norvegicus [16]): 42.79%; Activity (Rattus norvegicus [17]): 4.69 mm |
| C=C(C)[C@@H]1C[C@@H](OC)/C(C)=C/CCC2=C[C@@H]1OC2=O | inactive | inactive | – |
| C=C(C)[C@@H]1C[C@@H](N2CCOCC2)/C(C)=C/CCC2=C[C@@H]1OC2=O | inactive | inactive | – |

| SMILES | fibronectin reduction (active/not active) [1] | fibronectin reduction verdict (active/not active) [2] | further results |
| --- | --- | --- | --- |
| C=C1CC[C@@H](C(=C)C)[C@@H]2C=C(CC[C@H]1F)C(=O)O2 | Active | – | – |
| C=C(C)[C@@H]1C/C=C(\C)[C@H](N=[N+]=[N-])CCC2=C[C@@H]1OC2=O | Active | – | – |
| C=C(C)[C@@H]1C/C=C(\C)[C@H](OC(=O)c2cc(C(F)(F)F)cc(C(F)(F)F)c2)CCC2=C[C@@H]1OC2=O | Active | Active | – |
| C=C(C)[C@@H]1C/C=C(\C)[C@H](Cl)CCC2=C[C@@H]1OC2=O | Active | Active | – |
| C=C(C)[C@@H]1C[C@@H](OC(C)C)/C(C)=C/CCC2=C[C@@H]1OC2=O | inactive | inactive | – |
| O=C1CCC[C@@H]2[C@H]3CCC[N+]4([O-])CCC[C@@H](CN12)[C@@H]34 (stereo partly specified) | – | – | inhibition [18]: Active; inhibition [19]: Active; inhibition [20]: Active; inhibition [21]: Active |
| C=C(C)[C@@H]1CC/C(C)=C/CCC2=C[C@@H]1OC2=O | Active | – | – |
| C=C(C)[C@@H]1C[C@@H](N2CCCC2)/C(C)=C/CCC2=C[C@@H]1OC2=O | inactive | inactive | – |
| C=C(C)[C@@H]1C[C@@H](O)/C(C)=C/CCC2=C[C@@H]1OC2=O | Active | Active | – |
| C=C(C)[C@@H]1C[C@@H](OC=O)/C(C)=C/CCC2=C[C@@H]1OC2=O | inactive | inactive | – |
| C=C(C)[C@@H]1C[C@@H](OCC)/C(C)=C/CCC2=C[C@@H]1OC2=O | inactive | inactive | – |
| C=C(C)[C@@H]1C/C=C(\C)[C@H](OCC)CCC2=C[C@@H]1OC2=O | Active | – | – |
| C=C(C)[C@@H]1C/C=C(\C)[C@H](OC(=O)c2ccc([N+](=O)[O-])cc2)CCC2=C[C@@H]1OC2=O | Active | Active | – |
| C=C(C)[C@@H]1C/C=C(C)/C(=N\OC(C)=O)CCC2=C[C@@H]1OC2=O | inactive | inactive | – |
| C=C(C)[C@@H]1CC/C(C)=C/CC[C@@H](C(=O)OC)CC1=O | inactive | inactive | – |
| C=C(C)[C@@H]1C/C=C(\C)[C@H](OC(=O)c2cccnc2Cl)CCC2=C[C@@H]1OC2=O | Active | Active | – |
